Among the data in ChEMBL document CHEMBL1133502, “Thio- and oxoflavopiridols, cyclin-dependent kinase 1-selective inhibitors: synthesis and biological effects” (J Med Chem, 2000) are IC50 values, retold here.

pIC50: −log10 of the molar value.

Experiment [1] addresses Cyclin-dependent kinase 2/cyclin E (Homo sapiens, UniProt P24941). The experiment is described as follows: Inhibition of Cyclin-dependent kinase 2-cyclin E. The format is protein-complex assay.
The target of experiment [2] is Cyclin-dependent kinase 1/cyclin B1 (Homo sapiens, UniProt P06493). It is filed as protein-complex assay.
Sequence of Cyclin-dependent kinase 1/cyclin B1 (P06493 whole entry): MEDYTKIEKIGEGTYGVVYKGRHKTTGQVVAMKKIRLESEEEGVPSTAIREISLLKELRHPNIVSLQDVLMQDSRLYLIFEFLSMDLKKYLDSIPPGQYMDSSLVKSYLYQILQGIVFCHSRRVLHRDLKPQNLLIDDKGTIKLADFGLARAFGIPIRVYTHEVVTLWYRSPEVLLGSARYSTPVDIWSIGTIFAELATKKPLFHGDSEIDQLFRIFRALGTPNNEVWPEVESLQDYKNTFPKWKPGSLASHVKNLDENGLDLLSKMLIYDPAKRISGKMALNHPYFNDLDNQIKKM
Sequence of Cyclin-dependent kinase 1/cyclin B1 (P14635 whole entry, further chain): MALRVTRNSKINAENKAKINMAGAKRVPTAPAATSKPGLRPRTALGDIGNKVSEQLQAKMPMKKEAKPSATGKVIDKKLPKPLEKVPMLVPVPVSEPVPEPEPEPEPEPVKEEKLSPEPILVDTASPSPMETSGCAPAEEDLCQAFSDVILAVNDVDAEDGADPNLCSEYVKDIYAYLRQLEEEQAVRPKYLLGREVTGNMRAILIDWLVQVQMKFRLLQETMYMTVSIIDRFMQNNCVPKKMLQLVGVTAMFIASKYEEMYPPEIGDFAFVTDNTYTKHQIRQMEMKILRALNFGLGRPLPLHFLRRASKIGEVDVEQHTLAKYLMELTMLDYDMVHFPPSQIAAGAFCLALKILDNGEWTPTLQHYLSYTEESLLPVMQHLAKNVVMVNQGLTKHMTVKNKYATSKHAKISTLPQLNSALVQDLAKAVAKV
Experiment [3] concerns the target Cyclin-dependent kinase 4/cyclin D1 (Homo sapiens, UniProt P11802). Nature of the experiment: Inhibition of Cyclin-dependent kinase 4-cyclin D1. The format is protein-complex assay.
Experiment [4] has as its target Cyclin-dependent kinase 2/cyclin A (Homo sapiens, UniProt P24941). Nature of the experiment: Inhibition of Cyclin-dependent kinase 2-cyclin A. The format is protein-complex assay.
Experiment [5] is described as follows: Inhibition of Cyclin-dependent kinase 1-cyclin A. Further details: species or system Homo sapiens.
Experiment [6] in a line: Inhibition of Mitogen-activated protein kinase. Further details: species or system Xenopus laevis.
Experiment [7] is described as follows: Inhibition of PKA kinase. Further details: species or system Bos taurus. Summed up:
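Bovine heart PKA (2 units) with 500 ng GST-TK fusion substrate and 25 μM [32P]ATP, in 50 mM Tris pH 7.5, 10 mM MgCl2. Incubated 1 h at 30 °C. Read-out by TCA precipitation.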

Experiment [8] has as its target Protein kinase C (PKC). Nature of the experiment: Inhibition of rat brain PKC kinase. Summed up: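 Commercial PKC assay system run at 20 μM ATP. Read-out by spotting onto p81 phosphocellulose.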
The target of experiment [9] is Epidermal growth factor receptor (Homo sapiens, UniProt P00533). Nature of the experiment: Inhibition of Epidermal growth factor receptor.
Sequence of Epidermal growth factor receptor (P00533 whole entry): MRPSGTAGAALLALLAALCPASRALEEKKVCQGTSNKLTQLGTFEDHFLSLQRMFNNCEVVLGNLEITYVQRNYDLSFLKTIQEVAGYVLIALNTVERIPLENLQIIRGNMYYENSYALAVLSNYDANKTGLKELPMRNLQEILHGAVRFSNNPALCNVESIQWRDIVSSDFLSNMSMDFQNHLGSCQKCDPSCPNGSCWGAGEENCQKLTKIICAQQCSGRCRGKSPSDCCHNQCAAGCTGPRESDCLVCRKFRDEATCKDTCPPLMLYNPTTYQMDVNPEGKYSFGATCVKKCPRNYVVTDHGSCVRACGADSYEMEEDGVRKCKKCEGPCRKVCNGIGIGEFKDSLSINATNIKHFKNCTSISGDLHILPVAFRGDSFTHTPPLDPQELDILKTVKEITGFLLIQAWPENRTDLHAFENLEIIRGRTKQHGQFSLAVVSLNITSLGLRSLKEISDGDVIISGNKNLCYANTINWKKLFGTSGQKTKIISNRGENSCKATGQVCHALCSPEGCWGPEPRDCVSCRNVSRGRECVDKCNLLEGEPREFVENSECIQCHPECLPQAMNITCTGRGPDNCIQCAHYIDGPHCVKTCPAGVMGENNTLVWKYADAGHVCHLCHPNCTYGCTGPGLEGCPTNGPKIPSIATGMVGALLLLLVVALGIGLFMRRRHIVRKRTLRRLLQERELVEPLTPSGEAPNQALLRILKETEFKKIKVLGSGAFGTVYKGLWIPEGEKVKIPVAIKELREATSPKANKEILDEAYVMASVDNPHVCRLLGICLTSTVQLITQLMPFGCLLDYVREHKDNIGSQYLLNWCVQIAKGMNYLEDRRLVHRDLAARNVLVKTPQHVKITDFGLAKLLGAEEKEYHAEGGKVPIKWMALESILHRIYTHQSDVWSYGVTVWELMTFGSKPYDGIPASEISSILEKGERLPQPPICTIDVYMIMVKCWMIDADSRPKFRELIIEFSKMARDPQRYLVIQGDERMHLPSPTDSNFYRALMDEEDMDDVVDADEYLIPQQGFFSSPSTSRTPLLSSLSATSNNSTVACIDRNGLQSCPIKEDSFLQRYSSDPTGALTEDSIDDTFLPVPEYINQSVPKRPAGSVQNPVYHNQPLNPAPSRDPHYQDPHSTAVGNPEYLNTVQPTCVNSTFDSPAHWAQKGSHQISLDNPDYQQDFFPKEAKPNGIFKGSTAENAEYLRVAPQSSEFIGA
For experiment [10], the system named is A2780. Nature of the experiment: cells. The settings on record: Homo sapiens.
Experiment [11] concerns MIA PaCa-2. The experiment is described as follows: cells. As to conditions: Homo sapiens.
Experiment [12] relates to PC-3. Nature of the experiment: cells. As to conditions: Homo sapiens.
Experiment [13] concerns HCT-116. Nature of the experiment: cells. As to conditions: Homo sapiens.

Sequence of Cyclin-dependent kinase 4/cyclin D1 (P11802 whole entry): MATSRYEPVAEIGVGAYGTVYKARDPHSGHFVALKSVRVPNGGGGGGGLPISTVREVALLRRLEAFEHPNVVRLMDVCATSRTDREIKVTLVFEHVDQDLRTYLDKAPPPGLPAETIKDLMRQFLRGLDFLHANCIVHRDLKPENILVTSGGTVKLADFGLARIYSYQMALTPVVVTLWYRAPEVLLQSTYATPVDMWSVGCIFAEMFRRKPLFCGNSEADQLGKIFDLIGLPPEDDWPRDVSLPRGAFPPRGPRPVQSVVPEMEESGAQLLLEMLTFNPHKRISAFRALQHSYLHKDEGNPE
Sequence of Cyclin-dependent kinase 4/cyclin D1 (P24385 whole entry, further chain): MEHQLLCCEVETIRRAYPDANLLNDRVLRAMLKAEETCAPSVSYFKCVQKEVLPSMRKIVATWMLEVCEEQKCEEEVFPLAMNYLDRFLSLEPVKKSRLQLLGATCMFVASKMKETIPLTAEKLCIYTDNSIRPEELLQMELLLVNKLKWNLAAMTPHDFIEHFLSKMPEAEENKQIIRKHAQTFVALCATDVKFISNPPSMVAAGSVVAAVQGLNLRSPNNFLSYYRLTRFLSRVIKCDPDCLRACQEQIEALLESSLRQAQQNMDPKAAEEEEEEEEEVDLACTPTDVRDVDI

By pIC50 is commonly meant −log10 of the IC50, conventionally taken in molar units. Low values mean a high IC50, high ones a low IC50. Take `CN1CCC(c2c(O)cc(O)c3c(=O)cc(Sc4ccccc4)oc23)C(O)C1` (racemic): the figures for the pIC50 in experiment [1], in experiment [2] and in [3] were 5.18, 6.36 and 5.39, respectively.

One may read the IC50 as the concentration that gives 50% inhibition. Read a high IC50 as weaker potency in that assay. Regarding `CN1CC[C@H](c2c(O)cc(O)c3c(=O)cc(Sc4ccccc4Cl)oc23)[C@H](O)C1` (stereo in doubt; 16), the pIC50 is 5.68 in experiment [1]; 5.82 in [4]; 6.80 in [5]; 6.96 in [2]; 4.79 in experiment [3]; < 4.60 in [6]. Moreover, the pIC50 is < 4.30 in experiment [7]; < 4.30 in [9]; 6.06 in experiment [10]; 7.52 in experiment [11]; 7.70 in experiment [12]; 6.68 in experiment [13]. Also, the IC50 in experiment [8] was found to be 16.1 µM.

As to `CN1CC[C@H](c2c(O)cc(O)c3c(=O)cc(-c4ccccc4Cl)oc23)[C@H](O)C1` [ALVOCIDIB], the figures for the pIC50 in experiment [5], in [6] and in experiment [7] were 7.30, 4.72 and < 4.30, respectively. In experiment [8], this molecule gave an IC50 of 14 µM.

Consider `COC(=O)[C@@]1(Cc2ccc(O)c(CC=C(C)C)c2)OC(=O)C(O)=C1c1ccc(O)cc1` [BUTYROLACTONE I], for which the negative-log IC50 (pIC50) was 3.00 in experiment [3], 4.03 in experiment [6], 3.59 in experiment [7] and 3.23 in [9]. This molecule also registered an IC50 in [8] of 160 µM.

With `CN1CCC(c2c(O)cc(O)c3c(O)c/c(=N\c4ccccc4)oc23)C(O)C1` (racemic), the pIC50 was < 4.60 in experiment [1], 4.79 in experiment [2] and < 4.60 in experiment [3].

Turning to `CN1CC[C@H](c2c(O)cc(O)c3c(=O)cc(Sc4ccccc4Cl)oc23)[C@H](O)C1` (stereo in doubt; 21), the pIC50 in experiment [1] is 5.36; in [2], 5.21; in [3] it was < 4.60.

As for `CN1CC[C@H](c2c(O)cc(O)c3c(=O)cc(Oc4ccccc4Cl)oc23)[C@H](O)C1`, the pIC50 was < 4.60 in experiment [6], < 4.30 in experiment [7] and < 4.30 in [9]. The half-maximal inhibitory concentration (IC50) in [8] is > 50 µM.

In the case of `CCSc1cc(=O)c2c(O)cc(O)c(C3CCN(C)CC3O)c2o1` (racemic), the results for the pIC50 in experiment [1], in experiment [2] and in experiment [3] were 5.41, 6.34 and 5.69, respectively.

For `Cc1cc(C)nc(Sc2cc(=O)c3c(O)cc(O)c(C4CCN(C)CC4O)c3o2)n1` (racemic), the pIC50 was 4.39 in experiment [1], 5.19 in experiment [2] and 4.08 in experiment [3].

As to `CN1CCC(c2c(O)cc(O)c3c(=O)cc(SC(C)(C)C)oc23)C(O)C1` (racemic), the negative logarithm of the IC50 (pIC50) in experiment [1] was 5.97; in experiment [2], 7.10; in [3], 5.68.

Regarding `CN1CCC(c2c(O)cc(O)c3c(=O)cc(N4CCCCC4)oc23)C(O)C1` (racemic), the results for the pIC50 in experiment [1], in experiment [2] and in [3] were 5.01, 5.60 and 5.43, respectively.

In the case of `Cn1cnc2c(NCc3ccccc3)nc(NCCO)nc21` [OLOMOUCINE], the pIC50 in experiment [6] was 4.52; in experiment [7] it was 2.70. For the same molecule, the IC50 in [8] is 1000 µM.
